Measurements reported in ChEMBL document CHEMBL4680079, “Discovery of a Quinoline-4-carboxamide Derivative with a Novel Mechanism of Action, Multistage Antimalarial Activity, and Potent in Vivo Efficacy” (J Med Chem, 2016).
pEC50: −log10 of the molar value. In brackets after ≈: the same amount, converted by molar mass.

Experiments:
[1] = test system: Plasmodium falciparum; experiment: Antiplasmodial activity against drug resistant Plasmodium falciparum […] [3H]hypoxanthine incorporation assay; assay type: functional, organism-based
Method in brief: (§1)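 Strains (K1, W2, 7G8, TM90C2A, D6, V1/S resistant; NF54 sensitive) cultured by the Trager and Jensen method; EC50 determined in vitro from [3H]hypoxanthine incorporation.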

[2] = test system: Plasmodium falciparum; experiment: Antiplasmodial activity against late stage (IV/V) Plasmodium falciparum NF54 gametocytes transfected with GFP-LUC assessed as growth inhibition incubated for 72 hrs by mitotracker Red-CMXROS dye based fluorescence microscopic analysis; assay type: functional, organism-based; details: NF54, 72 h
Method in brief: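 NF54 pfs16-LUC-GFP stage IV–V gametocytes (10% parasitaemia, 0.1% haematocrit) exposed to compound in 0.4% DMSO, three concentrations per log, for 72 h at 37°C under 5% CO2/5% O2/90% N2. MitoTracker Red CM-H2Xros then added for 16 h and viable gametocytes counted by imaging.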

[3] = test system: Plasmodium berghei; experiment: Antiplasmodial activity against GFP-transfected Plasmodium berghei ANKA infected in NMRI mouse assessed as reduction in parasitemia by measuring effective dose administered once daily oral dose for 4 days; assay type: functional; details: 96 h, time 4 day
Method in brief: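 Female NMRI mice (n=3 per group, randomized, not blinded) infected with GFP-transfected P. berghei ANKA. Oral dosing once daily for 4 days in 10% DMSO/40% PEG400/50% water or HPMC suspension vehicle. Parasitaemia measured by flow cytometry on blood collected 96 h after infection. Mice watched for toxicity over 4 h post-dose each day.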

[4] = test system: Plasmodium falciparum; experiment: Antiplasmodial activity against drug resistant Plasmodium falciparum V1/S by [3H]hypoxanthine incorporation assay; assay type: functional, organism-based; method in brief: as §1
[5] = Oral bioavailability in Sprague-Dawley rat at 3 mg/kg administered via gavage by UPLC-MS/MS analysis; assay type: ADME, organism-based; details: in vivo
Method in brief: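 Oral gavage solution, 3 mg free base/kg (10 mL/kg; 0.5% w/v HPMC, 0.4% v/v Tween 80, 0.5% v/v benzyl alcohol), given to male Sprague Dawley rats (n=3). Blood taken at 5, 15, 30 min and 1, 2, 4, 6, 8, 24, 30 h, mixed with two volumes water, analysed by UPLC-MS/MS.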

[6] = Permeability of the compound at 10 uM incubated for 5 hrs by UPLC-MS/MS analysis based PAMPA method; assay type: ADME; details: read-out: permeability
Method in brief: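 PAMPA run on a lipid-oil-lipid tri-layer filter at pH 7.4. Compound at 10 μM in PBS (DMSO ≤5%) in donor wells, PBS in acceptor wells, kept 5 h at room temperature. Both compartments quantified by UPLC-MS/MS. Data accepted only when recovery exceeded 70%.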

[7] = test system: Plasmodium berghei; experiment: Antiplasmodial activity against Plasmodium berghei ANKA infected in NMRI mouse assessed as survival days at 3 mg/kg, po QD for 4 days; assay type: functional; details: time 4 day
[8] = test system: Plasmodium falciparum; experiment: Antiplasmodial activity against chloroquine-sensitive Plasmodium falciparum 3D7 infected in human red blood cells assessed as growth inhibition by SYBR Green fluorescence assay; assay type: functional, organism-based, RBC; details: 3D7, Erythrocyte
Method in brief: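 P. falciparum 3D7 grown in 5% human red cells in RPMI 1640 (pH 7.3) with 0.5% Albumax II, hypoxanthine and gentamicin at 37°C under 1% O₂/3% CO₂. Growth measured by SYBR green fluorescence (ex 485/em 528 nm), with mefloquine as assay control. EC50 calculated.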

[9] = Kinetic aqueous solubility of the compound by laser nephelometry; assay type: physicochemical; details: read-out: Kinetic_solubility
Method in brief: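 Kinetic solubility measured by laser nephelometry. DMSO serial dilutions diluted into water to give final 100–5 μg/mL at 1.0% DMSO. Read immediately, in triplicate aliquots.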

[10] = Half-life in NMRI mouse at 1 mg/kg, iv administered as bolus dose by UPLC-MS/MS analysis; assay type: ADME, organism-based; details: in vivo
[11] = Intrinsic clearance in Sprague-Dawley rat liver microsomes at 0.5 uM in presence of NADPH incubated upto 30 mins by UPLC-MS/MS analysis; assay type: ADME, Microsome; details: 0.5 h
Method in brief: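 Compound at 0.5 μM incubated with female CD1 mouse, male Sprague-Dawley rat or pooled human liver microsomes (0.5 mg/mL, 50 mM potassium phosphate, pH 7.4). Reaction started with excess NADPH. Samples taken at 0-30 min, quenched in acetonitrile, analysed by UPLC-MS/MS. Verapamil used as control, single time course.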

[12] = Protein binding in CD1 mouse plasma measured after 5 hr by UPLC-MS/MS analysis based equilibrium dialysis method; assay type: ADME, cell-free; details: CD1, mouse, read-out: PPB (converted)
Method in brief: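 Equilibrium dialysis of female CD1 mouse plasma spiked at 10 μg/mL (12-14 kDa membrane) against isotonic buffer for 5 h at ~37°C with shaking. Unbound fraction taken as the buffer/plasma peak-area ratio by UPLC-MS/MS. n=6 replicates, run in triplicate.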

O=C(NCCN1CCCC1)c1cc(-c2ccc(CN3CCOCC3)cc2)nc2ccc(F)cc12 [CABAMIQUINE] showed a pEC50 [1] of 9.52, a pEC50 [2] of 7.62 and an ED90 [3] of 0.1 mg/kg. For the same compound, the pEC50 [4] was 9.15, the bioavailability [5] was 84% and the Papp at 5 h, 10 µM [6] was 7.3 ×10⁻⁶ cm/s. The Survival [7] was 25 days, the pEC50 [8] was 9.00 and the solubility kinetic [9] was 216 µM (≈ 99.9 µg/mL). For the same compound, the t1/2 [10] was 16 h, the CLH [11] was “<= 0.8 ml/min/g” and the fraction unbound at 5 h [12] was 0.37.
